Measurements as given in ChEMBL document CHEMBL1132990, “Synthesis, conformational analysis, and biological activity of C-thioribonucleosides related to tiazofurin” (J Med Chem, 2000).

Key:
K562 [1] = test: Concentration required to inhibit 50% of the cell proliferation of the Human myelogenous leukemia K562 cells.; type: functional, cell-based
Summary of the method: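 K562 cells in log phase (RPMI 1640 + 10% FBS, 5% CO2, 37 °C), seeded at 1 × 10⁵ cells/mL and exposed continuously to compounds (0.5-100 µM, in saline) or saline for 48 h. Cells counted by Coulter counter; inhibition = % reduction in proliferation versus saline; IC50 = concentration giving 50% inhibition at 48 h.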

K562 [2] = test: Tested for the influence on the ribonucleotide (GTP) concentration in myelogenous leukemia K562 cell culture.; type: functional, Homo sapiens
Summary of the method: (§1)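 Cultured K562 cells given 100 µM compound (2 µM for reference furanoside) or saline for 2 h at 37 °C, then centrifuged, washed once in cold saline and extracted with cold 10% trichloroacetic acid before nucleotide pool measurement.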

K562 [3] = test: Tested for the influence on the ribonucleotide (IMP) concentration in myelogenous leukemia K562 cell culture.; type: functional, Homo sapiens; summary of the method: as §1
[4] = biological target: Inosine-5'-monophosphate dehydrogenase (IMPDH) (Homo sapiens) (UniProt P20839+P12268); test: Inhibitory activity against Inosine-5'-monophosphate dehydrogenase in human myelogenous leukemia K562 cells in culture.; type: cell-based; details: concentration not given here
Sequence of Inosine-5'-monophosphate dehydrogenase (IMPDH) (Homo sapiens) (P20839 whole entry, looked up, other chains not shown): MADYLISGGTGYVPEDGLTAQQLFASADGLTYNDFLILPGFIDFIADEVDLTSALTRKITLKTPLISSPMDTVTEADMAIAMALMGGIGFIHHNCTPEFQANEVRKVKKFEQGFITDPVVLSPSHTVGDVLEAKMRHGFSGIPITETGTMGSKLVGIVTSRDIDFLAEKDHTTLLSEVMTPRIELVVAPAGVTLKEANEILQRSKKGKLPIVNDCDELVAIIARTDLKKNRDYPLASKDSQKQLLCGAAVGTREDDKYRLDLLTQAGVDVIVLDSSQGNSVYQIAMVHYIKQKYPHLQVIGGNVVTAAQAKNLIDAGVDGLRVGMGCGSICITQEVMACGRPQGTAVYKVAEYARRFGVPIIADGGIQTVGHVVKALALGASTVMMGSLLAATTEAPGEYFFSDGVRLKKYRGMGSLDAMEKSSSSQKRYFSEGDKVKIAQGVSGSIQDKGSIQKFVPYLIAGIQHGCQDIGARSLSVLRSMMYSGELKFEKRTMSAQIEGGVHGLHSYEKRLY

IC50 (K562 [1]) [µM] | inhibition [4] [%] | Structure (SMILES) | Control (K562 [2]) [%] | Control (K562 [3]) [%]
4700 |  | NC(=O)c1coc([C@@H]2S[C@H](CO)[C@H](O)C2O)c1 (stereo not given in full) [FURANTHIOFURIN] | 66.1 | 105
1.7 | 76 | NC(=O)c1csc([C@@H]2O[C@H](CO)[C@@H](O)[C@H]2O)c1 | 96.6 | 112
67 |  | NC(=O)c1csc([C@@H]2S[C@H](CO)[C@H](O)C2O)c1 (stereo not given in full) [THIOPHENTHIOFURIN] | 83.9 | 111
